# Test results as given in ChEMBL document CHEMBL5150051, “Identification and Characterization of a Novel Indoleamine 2,3-Dioxygenase 1 Protein Degrader for Glioblastoma” (J Med Chem, 2022).
# Activity calls are given as the source filed them. The rule behind the calls is not given here.
# Biological target: Protein cereblon/Indoleamine 2,3-dioxygenase 1 (Homo sapiens, UniProt P14902+Q96SW2)
# Experiment: Protac activity at CRBN/IDO1 in human U87 cells assessed as decrease in phosphorylated NF-kappaB p65 in nucleus at 1 to 10 uM measured after 24 hrs by Western blot analysis
# Format: cell-based
# Details: dose 1-10 µM
# Sequence of Protein cereblon/Indoleamine 2,3-dioxygenase 1 (P14902 whole entry, looked up): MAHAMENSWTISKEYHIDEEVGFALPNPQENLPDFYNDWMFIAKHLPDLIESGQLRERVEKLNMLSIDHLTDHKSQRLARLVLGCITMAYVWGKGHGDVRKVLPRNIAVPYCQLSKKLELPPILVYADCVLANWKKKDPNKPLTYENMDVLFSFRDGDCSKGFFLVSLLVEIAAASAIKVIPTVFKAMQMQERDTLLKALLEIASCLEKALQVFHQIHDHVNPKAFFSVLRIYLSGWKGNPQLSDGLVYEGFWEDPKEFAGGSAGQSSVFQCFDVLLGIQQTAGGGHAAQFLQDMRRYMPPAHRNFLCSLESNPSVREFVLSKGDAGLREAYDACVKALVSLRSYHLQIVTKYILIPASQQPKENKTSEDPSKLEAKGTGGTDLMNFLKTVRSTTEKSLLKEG
# Sequence of Protein cereblon/Indoleamine 2,3-dioxygenase 1 (Q96SW2 whole entry, looked up): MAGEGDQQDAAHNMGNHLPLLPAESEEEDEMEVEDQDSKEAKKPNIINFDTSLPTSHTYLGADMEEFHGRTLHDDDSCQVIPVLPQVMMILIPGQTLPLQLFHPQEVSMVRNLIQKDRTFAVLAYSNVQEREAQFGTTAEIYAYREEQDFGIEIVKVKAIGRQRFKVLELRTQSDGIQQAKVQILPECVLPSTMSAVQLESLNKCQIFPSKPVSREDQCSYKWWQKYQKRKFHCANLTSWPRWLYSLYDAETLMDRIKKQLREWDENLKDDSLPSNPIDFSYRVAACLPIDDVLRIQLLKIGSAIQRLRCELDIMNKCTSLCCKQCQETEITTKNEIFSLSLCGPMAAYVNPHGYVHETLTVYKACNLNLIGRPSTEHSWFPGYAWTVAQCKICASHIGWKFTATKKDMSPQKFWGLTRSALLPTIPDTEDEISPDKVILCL
row,SMILES,Activity
1,C[C@@H](C(=O)Nc1ccc(OC2CCN(C(=O)CCOCCOCCNc3cccc4c3C(=O)N(C3CCC(=O)N(C)C3=O)C4=O)CC2)cc1)[C@H]1CC[C@@H](c2ccnc3ccc(F)cc32)CC1 (stereo partly specified),Active

# Biological target: Indoleamine 2,3-dioxygenase 1 (Homo sapiens, UniProt P14902)
# Experiment: Binding affinity to IDO1 (unknown origin) assessed as dissociation constant by bio-layer interferometry assay
# Details: not given
# Method in brief: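 Bio-layer interferometry measured binding to IDO1 at 30 °C in PBS with 0.5% DMSO. Kd, kon and koff were derived.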
# Sequence of Indoleamine 2,3-dioxygenase 1 (P14902 whole entry): as the sequence (P14902 whole entry, looked up) above
row,SMILES,Kd
1,C[C@@H](C(=O)Nc1ccc(OC2CCN(C(=O)CCOCCOCCNc3cccc4c3C(=O)N(C3CCC(=O)N(C)C3=O)C4=O)CC2)cc1)[C@H]1CC[C@@H](c2ccnc3ccc(F)cc32)CC1 (stereo partly specified),1100 nM

# Biological target: von Hippel-Lindau disease tumor suppressor/Indoleamine 2,3-dioxygenase 1 (Homo sapiens) (UniProt P14902+P40337)
# Experiment: Protac activity at IDO1/VHL in IFNgamma-stimulated human U87 cells assessed as IDO1 degradation at 10 uM measured after 24 hrs by Western blotting analysis relative to control
# Format: cell-based
# Details: not given
# Method in brief: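 U87 GBM cells primed with human IFNγ 50 ng/mL for 24 h, then exposed to PROTAC at 10 μM for 24 h. Lysates run on western blot; IDO1 bands quantified by densitometry and expressed as percent of normalized IDO1 protein level.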
# Sequence of von Hippel-Lindau disease tumor suppressor/Indoleamine 2,3-dioxygenase 1 (Homo sapiens) (P14902 whole entry, looked up): as above
# Sequence of von Hippel-Lindau disease tumor suppressor/Indoleamine 2,3-dioxygenase 1 (Homo sapiens) (P40337 whole entry, looked up): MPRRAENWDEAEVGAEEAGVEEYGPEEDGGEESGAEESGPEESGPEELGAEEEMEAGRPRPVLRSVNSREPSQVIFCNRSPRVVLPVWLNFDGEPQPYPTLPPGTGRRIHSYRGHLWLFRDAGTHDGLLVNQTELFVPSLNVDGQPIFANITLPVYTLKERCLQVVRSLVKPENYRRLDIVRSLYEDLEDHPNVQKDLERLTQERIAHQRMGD
row,Activity,SMILES
1,88%,Cc1ncsc1-c1ccc(CNC(=O)[C@@H]2C[C@@H](O)CN2C(=O)[C@@H](NCCOCCC(=O)N2CCC(Oc3ccc(NC(=O)[C@H](C)[C@H]4CC[C@@H](c5ccnc6ccc(F)cc65)CC4)cc3)CC2)C(C)(C)C)cc1
2,0%,Cc1ncsc1-c1ccc(CNC(=O)[C@@H]2C[C@@H](O)CN2C(=O)[C@@H](NC(=O)C2(F)CC2)C(C)(C)C)c(OCCOCCOCCOc2ccc(NC(=O)[C@H](C)[C@H]3CC[C@@H](c4ccnc5ccc(F)cc54)CC3)cc2)c1
3,0%,Cc1ncsc1-c1ccc(CNC(=O)[C@@H]2C[C@@H](O)CN2C(=O)[C@@H](NCCOCCOCCOCCOc2ccc(NC(=O)[C@H](C)[C@H]3CC[C@@H](c4ccnc5ccc(F)cc54)CC3)cc2)C(C)(C)C)cc1
4,0%,Cc1ncsc1-c1ccc(CNC(=O)[C@@H]2C[C@@H](O)CN2C(=O)[C@@H](NC(=O)C2(F)CC2)C(C)(C)C)c(OCCOCCOCCOCCOCCOCCOc2cc(NC(=O)[C@H](C)[C@H]3CC[C@@H](c4ccnc5ccc(F)cc54)CC3)ccc2Cl)c1
5,91%,Cc1ncsc1-c1ccc(CNC(=O)[C@@H]2C[C@@H](O)CN2C(=O)[C@@H](NC(=O)C2(F)CC2)C(C)(C)C)c(OCCOCCOCCC(=O)N2CC(Oc3ccc(NC(=O)[C@H](C)[C@H]4CC[C@@H](c5ccnc6ccc(F)cc65)CC4)cc3)C2)c1

# The remaining lines, values behind:
row,SMILES,Activity
1,Cc1ncsc1-c1ccc(CNC(=O)[C@@H]2C[C@@H](O)CN2C(=O)[C@@H](NC(=O)C2(F)CC2)C(C)(C)C)c(OCCOCCC(=O)N2CCC(Oc3ccc(NC(=O)[C@H](C)[C@H]4CC[C@@H](c5ccnc6ccc(F)cc65)CC4)cc3)CC2)c1,72%
2,Cc1ncsc1-c1ccc(CNC(=O)[C@@H]2C[C@@H](O)CN2C(=O)[C@@H](NCCOCCOCCOCCOCCOc2cc(NC(=O)[C@H](C)[C@H]3CC[C@@H](c4ccnc5ccc(F)cc54)CC3)ccc2Cl)C(C)(C)C)cc1,0%
3,Cc1ncsc1-c1ccc(CNC(=O)[C@@H]2C[C@@H](O)CN2C(=O)[C@@H](NC(=O)C2(F)CC2)C(C)(C)C)c(OCCCCCCCCCCOc2ccc(NC(=O)[C@H](C)[C@H]3CC[C@@H](c4ccnc5ccc(F)cc54)CC3)cc2)c1,23%
4,Cc1ncsc1-c1ccc(CNC(=O)[C@@H]2C[C@@H](O)CN2C(=O)[C@@H](NC(=O)C2(F)CC2)C(C)(C)C)c(OCCCCCCOc2cc(NC(=O)[C@H](C)[C@H]3CC[C@@H](c4ccnc5ccc(F)cc54)CC3)ccc2Cl)c1,0%
